The test system of series [1] is Rattus norvegicus. As to the kind of experiment: Antiarthritic activity in Sprague-Dawley rat model of arthritis assessed as reduction in CFA-induced cartilage destruction at 20 mg/kg, […] and measured every 3 days by H and E staining based histopathological analysis. It counts as functional, organism-based.
Series [2] relates to RAW264.7. As to the kind of experiment: Inhibition of MAPK signalling activation in mouse RAW264.7 cells assessed as reduction in LPS-induced p38 phosphorylation at 0.5 to 2 uM preincubated for 1 hr followed by LPS stimulation by Western blotting analysis. It counts as cell-based. The conditions noted are these: dose 0.5-2 µM, TDE = time-dependent effect. A digest of the protocol:
(§1)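 Pretreatment 1 h with 0.5–2 µM, then LPS 0.5 µg/mL for 30 min. p-IκB, IκB, p-p65, p65, ERK, JNK, p38 and their phosphorylated forms, plus β-actin, detected by Western blot (RIPA lysis, SDS-PAGE, PVDF, primary 16 h at 4 °C, HRP secondary 1:5000, ECL).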

Series [3] has as its system RAW264.7. The series can be described thus: Inhibition of MAPK signalling activation in mouse RAW264.7 cells assessed as reduction in LPS-induced ERK phosphorylation at 0.5 to 2 uM preincubated for 1 hr followed by LPS stimulation by Western blotting analysis. It counts as cell-based. To be noted: dose 0.5-2 µM, TDE = time-dependent effect. A digest of the protocol: as §1

Series [4] has as its system RAW264.7. The series can be described thus: Cytotoxicity against mouse RAW264.7 cells assessed as reduction in cell viability at 20 uM incubated for 24 hrs by MTT assay. It counts as cell-based. To be noted: raw264.7, 24 h. A digest of the protocol: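 RAW264.7 cells (1 × 10^4/well, used 24 h after seeding) exposed to 20 µM for 24 h. MTT (5 mg/mL stock) added for 4 h, supernatant removed, crystals dissolved in DMSO with 10–15 min shaking, absorbance at 492 nm.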
On the technique in general: Tetrazolium dyes change colour on reduction, which living cells bring about.

For series [5], the system named is RAW264.7. The series can be described thus: Inhibition of NF-kappaB activation in mouse RAW264.7 cells assessed as reduction in LPS-induced IkappaB protein degradation at 0.5 to 2 uM preincubated for 1 hr followed by LPS stimulation and measured after 30 mins by Western blotting analysis. Type of series: cell-based. The conditions noted are these: dose 0.5-2 µM, time 90.0 min. A digest of the protocol: as §1

In series [6] the test system is Rattus norvegicus. As to the kind of experiment: Antiarthritic activity in Sprague-Dawley rat model of CFA-induced arthritis assessed as reduction in paw swelling at 20 to 40 mg/kg, […] and measured every 3 days. Type of series: functional, organism-based. The conditions noted are these: dose 20-40 mg/kg.
For series [7], the system named is Rattus norvegicus. The series can be described thus: Antiarthritic activity in Sprague-Dawley rat model of arthritis assessed as reduction in CFA-induced inflammatory cell infiltration at 40 mg/kg, ig administered daily for 28 days starting from 14 days post-immunization and measured every 3 days by H and E staining based histopathological analysis. It counts as functional, organism-based. To be noted: time 28.0 day. An outline of the steps:
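AA rats (male SD, CFA intradermal into right hind paw) dosed intragastrically once daily at 20 or 40 mg/kg from day 14 to day 28. Killed after 29 days. Ankle joints fixed in 4% neutral buffered paraformaldehyde, decalcified in 10% EDTA, sectioned and H&E stained. Scored for synovial hyperplasia, inflammatory cell infiltration and cartilage destruction.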

Calls of active or inactive are those of the source. The rule behind the calls is not given here.

As to `COc1cc(OC)c2c(c1)C(C(O)c1ccc(OCc3ccc(F)cc3)cc1)OC2=O` (configuration not stated), the result in the series on Rattus norvegicus [1], in the series on Rattus norvegicus [6] and with Rattus norvegicus [7] was Active. Also, the inhibition result in the series on RAW264.7 [2] and in the series with RAW264.7 [3] was “Tde” each time. The Activity result in the series on RAW264.7 [4] is “Non-Toxic”. In addition, the inhibition entry in the series with RAW264.7 [5] is “Active”.

Values taken from ChEMBL document CHEMBL4765431, “Novel phthalide derivatives: Synthesis and anti-inflammatory activity in vitro and in vivo” (Eur J Med Chem, 2020).
